Measured values taken from ChEMBL document CHEMBL5390313, “Highly Potent Peptide Therapeutics To Prevent Protein Aggregation in Huntington's Disease” (ACS Med Chem Lett, 2023).
The source made the active and inactive calls. No cut-off for these calls is given here.

What was measured:
[1] = system: Huntingtin (Homo sapiens), P42858 [UNDEFINED MUTATION]; test: Inhibition of TEV protease-induced 6His-GST tagged wildtype huntingtin polyQ 25 (unknown origin) aggregation assessed as reduction of spherical oligomers at 10 uM measured immediately by AFM imaging analysis
Sequence of Huntingtin (Homo sapiens), P42858 [UNDEFINED MUTATION] (P42858 whole entry, looked up, change not shown): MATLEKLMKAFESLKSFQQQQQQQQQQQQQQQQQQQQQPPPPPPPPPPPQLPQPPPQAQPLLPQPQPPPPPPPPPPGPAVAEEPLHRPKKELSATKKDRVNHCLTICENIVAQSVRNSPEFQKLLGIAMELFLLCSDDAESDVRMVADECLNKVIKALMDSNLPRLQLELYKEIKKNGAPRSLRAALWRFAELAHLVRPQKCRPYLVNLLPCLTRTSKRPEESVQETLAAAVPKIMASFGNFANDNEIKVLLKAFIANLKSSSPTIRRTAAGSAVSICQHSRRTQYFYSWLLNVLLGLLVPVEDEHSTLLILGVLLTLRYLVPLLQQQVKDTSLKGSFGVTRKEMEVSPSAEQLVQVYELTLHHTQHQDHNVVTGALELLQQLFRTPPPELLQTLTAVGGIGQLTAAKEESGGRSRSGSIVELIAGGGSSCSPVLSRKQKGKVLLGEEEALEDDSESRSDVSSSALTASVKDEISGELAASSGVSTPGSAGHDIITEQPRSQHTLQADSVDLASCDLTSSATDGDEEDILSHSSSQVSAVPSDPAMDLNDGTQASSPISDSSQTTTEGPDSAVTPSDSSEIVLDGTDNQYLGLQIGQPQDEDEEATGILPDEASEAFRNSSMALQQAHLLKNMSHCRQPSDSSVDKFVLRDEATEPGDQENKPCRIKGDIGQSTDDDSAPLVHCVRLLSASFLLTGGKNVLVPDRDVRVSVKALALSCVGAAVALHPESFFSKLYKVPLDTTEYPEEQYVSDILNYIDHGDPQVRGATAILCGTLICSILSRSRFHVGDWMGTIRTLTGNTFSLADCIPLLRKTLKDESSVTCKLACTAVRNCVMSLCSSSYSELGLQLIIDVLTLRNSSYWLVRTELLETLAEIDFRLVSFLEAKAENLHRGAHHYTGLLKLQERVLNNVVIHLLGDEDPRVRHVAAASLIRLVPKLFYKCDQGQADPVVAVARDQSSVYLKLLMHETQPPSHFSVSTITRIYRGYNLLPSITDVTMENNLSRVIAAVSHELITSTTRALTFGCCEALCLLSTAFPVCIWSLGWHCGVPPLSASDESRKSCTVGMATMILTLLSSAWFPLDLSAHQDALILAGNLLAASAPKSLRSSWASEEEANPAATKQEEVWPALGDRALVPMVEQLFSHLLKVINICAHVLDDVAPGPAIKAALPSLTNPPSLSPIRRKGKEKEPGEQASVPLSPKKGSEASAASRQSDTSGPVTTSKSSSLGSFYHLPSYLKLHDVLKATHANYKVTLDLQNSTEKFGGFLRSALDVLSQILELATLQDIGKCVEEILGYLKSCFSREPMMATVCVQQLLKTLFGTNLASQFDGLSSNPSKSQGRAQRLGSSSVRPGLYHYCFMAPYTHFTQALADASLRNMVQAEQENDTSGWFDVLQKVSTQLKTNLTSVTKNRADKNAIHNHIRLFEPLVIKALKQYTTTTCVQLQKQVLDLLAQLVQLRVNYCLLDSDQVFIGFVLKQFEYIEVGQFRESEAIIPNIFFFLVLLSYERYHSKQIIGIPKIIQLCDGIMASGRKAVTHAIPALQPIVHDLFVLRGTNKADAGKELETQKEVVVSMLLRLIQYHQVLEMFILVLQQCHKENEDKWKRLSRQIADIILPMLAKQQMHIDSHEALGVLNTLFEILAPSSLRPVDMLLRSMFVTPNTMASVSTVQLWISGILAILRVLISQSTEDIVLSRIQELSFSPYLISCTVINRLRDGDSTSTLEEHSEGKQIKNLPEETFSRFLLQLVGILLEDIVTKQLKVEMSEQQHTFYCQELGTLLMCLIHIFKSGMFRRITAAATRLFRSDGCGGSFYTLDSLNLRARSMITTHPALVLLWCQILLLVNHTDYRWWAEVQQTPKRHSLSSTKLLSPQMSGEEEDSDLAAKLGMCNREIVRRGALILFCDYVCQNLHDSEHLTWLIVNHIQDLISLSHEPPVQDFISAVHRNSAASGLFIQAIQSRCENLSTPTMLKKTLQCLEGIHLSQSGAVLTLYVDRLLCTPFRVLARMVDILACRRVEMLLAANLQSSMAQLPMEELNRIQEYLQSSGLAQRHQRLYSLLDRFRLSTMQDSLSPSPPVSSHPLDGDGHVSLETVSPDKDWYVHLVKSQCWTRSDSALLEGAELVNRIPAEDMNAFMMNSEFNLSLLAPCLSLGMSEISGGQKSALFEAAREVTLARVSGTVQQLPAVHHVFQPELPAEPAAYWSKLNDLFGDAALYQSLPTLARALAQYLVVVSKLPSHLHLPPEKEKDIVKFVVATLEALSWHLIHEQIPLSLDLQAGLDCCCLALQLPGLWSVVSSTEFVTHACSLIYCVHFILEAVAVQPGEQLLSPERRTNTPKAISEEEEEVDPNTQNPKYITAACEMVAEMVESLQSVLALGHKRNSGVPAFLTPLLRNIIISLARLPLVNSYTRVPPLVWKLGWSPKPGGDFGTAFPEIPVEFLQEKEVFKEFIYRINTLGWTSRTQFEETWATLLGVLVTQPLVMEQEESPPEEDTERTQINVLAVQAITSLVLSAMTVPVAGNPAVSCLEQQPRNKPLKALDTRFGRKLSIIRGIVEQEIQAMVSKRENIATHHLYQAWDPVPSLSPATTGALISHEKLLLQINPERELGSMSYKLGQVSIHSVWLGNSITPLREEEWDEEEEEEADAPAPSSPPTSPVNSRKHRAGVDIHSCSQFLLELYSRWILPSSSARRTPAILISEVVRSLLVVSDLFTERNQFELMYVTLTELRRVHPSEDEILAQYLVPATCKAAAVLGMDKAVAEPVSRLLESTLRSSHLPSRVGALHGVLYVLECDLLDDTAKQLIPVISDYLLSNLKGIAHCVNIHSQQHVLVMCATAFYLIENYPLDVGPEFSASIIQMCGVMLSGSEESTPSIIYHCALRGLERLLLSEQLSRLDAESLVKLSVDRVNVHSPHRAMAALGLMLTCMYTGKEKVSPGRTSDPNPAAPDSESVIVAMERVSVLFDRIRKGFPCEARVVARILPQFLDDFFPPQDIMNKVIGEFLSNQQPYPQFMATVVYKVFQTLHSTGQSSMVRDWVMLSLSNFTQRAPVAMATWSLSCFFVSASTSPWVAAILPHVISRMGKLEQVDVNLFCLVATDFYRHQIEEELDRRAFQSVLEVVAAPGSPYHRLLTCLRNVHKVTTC

[2] = system: Huntingtin (Homo sapiens), P42858 [UNDEFINED MUTATION]; test: Inhibition of TEV protease-induced 6His-GST tagged huntingtin polyQ 103 mutant (unknown origin) aggregation assessed as decrease in fibril length at 10 uM incubated for 24 hrs by AFM imaging analysis relative to control; design: scale not given: the % may be the effect or the level left
Summary of the method: (§1)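 AFM imaging of Htt fibrils grown for 2 h after TEV cleavage in TEV cleavage buffer (pH 8.0). Peptide was then added, defining t = 0 h. Fibril length was measured at 0, 4, 8 and 24 h and reported as the mean length of 100 fibrils with standard deviation at each time point.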

[3] = system: Huntingtin (Homo sapiens), P42858 [UNDEFINED MUTATION]; test: Inhibition of TEV protease-induced 6His-GST tagged huntingtin polyQ 103 mutant (unknown origin) aggregation assessed as reduction of spherical oligomers at 10 uM measured immediately by AFM imaging analysis
Summary of the method: (§2)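 AFM imaging of Htt aggregates after TEV cleavage. Fibrils were allowed to grow for 2 h, then peptide or nothing (control) was added, defining t = 0 h. Images were taken over 0–24 h and scored for spherical oligomers, individual fibrils, branching and aggregate clusters.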

[4] = system: Huntingtin (Homo sapiens), P42858 [UNDEFINED MUTATION]; test: Inhibition of TEV protease-induced 6His-GST tagged huntingtin polyQ 46 mutant (unknown origin) aggregation assessed as reduction of spherical oligomers at 10 uM measured immediately by AFM imaging analysis
Summary of the method: as §2

[5] = system: Huntingtin (Homo sapiens), P42858 [UNDEFINED MUTATION]; test: Inhibition of TEV protease-induced 6His-GST tagged huntingtin polyQ 103 mutant (unknown origin) aggregation assessed as decrease in fibril length at 10 uM measured after 2 to 12 hrs by AFM imaging analysis; conditions: time 2-12 hrs
[6] = system: Huntingtin (Homo sapiens), P42858 [UNDEFINED MUTATION]; test: Inhibition of TEV protease-induced 6His-GST tagged huntingtin polyQ 103 mutant (unknown origin) aggregation assessed as decrease in fibril clustering at 10 uM measured after 24 hrs by AFM imaging analysis
Summary of the method: as §2

[7] = system: Huntingtin (Homo sapiens), P42858 [UNDEFINED MUTATION]; test: Inhibition of TEV protease-induced 6His-GST tagged huntingtin polyQ 103 mutant (unknown origin) aggregation assessed as decrease in individual fibers at 10 uM measured after 2 to 24 hrs by AFM imaging analysis; conditions: time 2-24 hrs
Summary of the method: as §2

[8] = system: Huntingtin (Homo sapiens), P42858 [UNDEFINED MUTATION]; test: Inhibition of TEV protease-induced 6His-GST tagged huntingtin polyQ 46 mutant (unknown origin) aggregation assessed as decrease in individual fibers at 10 uM measured after 2 to 24 hrs by AFM imaging analysis; conditions: time 2-24 hrs
Summary of the method: as §2

[9] = system: Huntingtin (Homo sapiens), P42858 [UNDEFINED MUTATION]; test: (§3) Inhibition of TEV protease-induced 6His-GST tagged huntingtin polyQ 46 mutant (unknown origin) aggregation expressed in Escherichia coli BL21(DE3) assessed as relative fluorescence unit at 1:1 molar ratio incubated for 16 hrs by ThT fluorescence based spectrophotometer analysis (reference value: 692 a.u.)
Summary of the method: (§4)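 Aggregation started by TEV protease addition, with ThT readings beginning right after cleavage. Peptide added equimolar (1:1) to each Htt protein. Fluorescence was followed at 37 °C for at least 16 h, with excitation at 438 nm and emission at 495 nm. The end-point value at 16 h is averaged over triplicates.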

[10] = system: Huntingtin (Homo sapiens), P42858 [UNDEFINED MUTATION]; test: Inhibition of TEV protease-induced 6His-GST tagged huntingtin polyQ 103 mutant (unknown origin) aggregation assessed as decrease in fibril branching at 10 uM measured after 4 to 24 hrs by AFM imaging analysis; conditions: time 4-24 hrs
Summary of the method: as §2

[11] = system: Huntingtin (Homo sapiens), P42858 [UNDEFINED MUTATION]; test: as §3, with “103” for “46”, “1235” for “692”
Summary of the method: as §4

[12] = system: Huntingtin (Homo sapiens), P42858 [UNDEFINED MUTATION]; test: Inhibition of TEV protease-induced 6His-GST tagged huntingtin polyQ 103 mutant (unknown origin) aggregation assessed as reduction in individual fibrils at 10 uM measured immediately by AFM imaging analysis
Summary of the method: as §2

[13] = system: Huntingtin (Homo sapiens), P42858 [UNDEFINED MUTATION]; test: Inhibition of TEV protease-induced 6His-GST tagged huntingtin polyQ 46 mutant (unknown origin) aggregation assessed as decrease in fibril length at 10 uM incubated for 24 hrs by AFM imaging analysis relative to control; design: scale not given: the % may be the effect or the level left
Summary of the method: as §1

[14] = system: Huntingtin (Homo sapiens), P42858 [UNDEFINED MUTATION]; test: Inhibition of TEV protease-induced 6His-GST tagged wildtype huntingtin polyQ 25 (unknown origin) aggregation assessed as decrease in individual fibers at 10 uM measured after 2 to 24 hrs by AFM imaging analysis; conditions: time 2-24 hrs
Summary of the method: as §2

[15] = system: Huntingtin (Homo sapiens), P42858 [UNDEFINED MUTATION]; test: Inhibition of TEV protease-induced 6His-GST tagged wildtype huntingtin polyQ 25 (unknown origin) aggregation assessed as decrease in fibril length at 10 uM incubated for 24 hrs by AFM imaging analysis relative to control; design: scale not given: the % may be the effect or the level left
Summary of the method: as §1

[16] = system: Huntingtin (Homo sapiens), P42858 [UNDEFINED MUTATION]; test: as §3, with “tagged wildtype” for “tagged”, “25” for “46 mutant”, “666” for “692”
Summary of the method: as §4

[17] = system: Huntingtin (Homo sapiens), P42858 [UNDEFINED MUTATION]; test: Inhibition of TEV protease-induced 6His-GST tagged huntingtin polyQ 103 mutant (unknown origin) aggregation assessed as isolated fibrils at 10 uM measured after 4 to 8 hrs by AFM imaging analysis; conditions: time 4-8 hrs
[18] = system: Huntingtin (Homo sapiens), P42858 [UNDEFINED MUTATION]; test: Inhibition of TEV protease-induced 6His-GST tagged huntingtin polyQ 46 mutant (unknown origin) aggregation assessed as decrease in fibril length at 10 uM measured after 2 to 12 hrs by AFM imaging analysis; conditions: time 2-12 hrs

Row | SMILES | inhibition [1] | Activity [2] [%] | inhibition [3] | inhibition [4] | inhibition [5] | inhibition [6] | inhibition [7] | inhibition [8] | RFU [9] [a.u.] | inhibition [10] | RFU [11] [a.u.] | inhibition [12] | Activity [13] [%] | inhibition [14] | Activity [15] [%] | RFU [16] [a.u.] | inhibition [17] | inhibition [18]
1 | CSCC[C@H](NC(=O)[C@H](CO)NC(=O)[C@H](Cc1c[nH]cn1)NC(=O)[C@H](CC(C)C)NC(=O)CNC(=O)[C@@H](N)Cc1c[nH]cn1)C(=O)N[C@@H](Cc1c[nH]cn1)C(=O)N[C@@H](CC(N)=O)C(=O)N[C@@H](CCCCN)C(=O)N[C@@H](CC(C)C)C(=O)N[C@@H](CC(C)C)C(=O)N[C@@H](CCC(N)=O)C(=O)N[C@H](C(=O)O)[C@@H](C)O | inactive | 22.7 | inactive | inactive | Active | Active | Active | Active | 500 | Active | 433 | inactive | 17.6 | Active | 38.3 | 459 | Active | Active
2 | CC(C)C[C@H](NC(=O)CNC(=O)[C@H](CC(C)C)NC(=O)[C@H](CO)NC(=O)[C@H](CC(N)=O)NC(=O)[C@H](C)NC(=O)CNC(=O)[C@H](Cc1c[nH]cn1)NC(=O)[C@@H](N)Cc1c[nH]cn1)C(=O)N[C@H](C(=O)N[C@@H](CCC(N)=O)C(=O)N[C@@H](CO)C(=O)O)C(C)C | inactive | 36.7 | inactive | inactive | Active | Active | Active | Active | 357 | Active | 564 | inactive | 24.9 | Active | 42.9 | 424 | Active | Active
3 | CSCC[C@H](NC(=O)[C@@H](N)Cc1c[nH]c2ccccc12)C(=O)N[C@@H](Cc1ccccc1)C(=O)N1CCC[C@H]1C(=O)N[C@@H](CO)C(=O)N[C@@H](CC(C)C)C(=O)N[C@@H](CCCCN)C(=O)N[C@@H](CC(C)C)C(=O)N[C@@H](CC(C)C)C(=O)N[C@@H](CC(=O)O)C(=O)N[C@@H](Cc1ccc(O)cc1)C(=O)N[C@@H](Cc1c[nH]cn1)C(=O)O | inactive | 28 | inactive | inactive | Active | Active | Active | Active | 634 | Active | 431 | inactive | 17.3 | Active | 25.6 | 552 | Active | Active
